# Test results reported in ChEMBL document CHEMBL1671789, “Evaluation of quinazoline analogues as glucocerebrosidase inhibitors with chaperone activity” (J Med Chem, 2011).
# Activity calls are given as the source filed them.
# Columns and labels:
# [1] = Inhibition of alpha-galactosidase
# [2] = system: T1, Lysosomal acid glucosylceramidase (Homo sapiens), P04062 [N409S]; experiment: Activity at recombinant Gcase N370S mutant in human spleen homogenates assessed as hydrolysis of 4-MU-beta-D-glucose at 50 uM; assay type: tissue-based
# T1 sequence (whole entry): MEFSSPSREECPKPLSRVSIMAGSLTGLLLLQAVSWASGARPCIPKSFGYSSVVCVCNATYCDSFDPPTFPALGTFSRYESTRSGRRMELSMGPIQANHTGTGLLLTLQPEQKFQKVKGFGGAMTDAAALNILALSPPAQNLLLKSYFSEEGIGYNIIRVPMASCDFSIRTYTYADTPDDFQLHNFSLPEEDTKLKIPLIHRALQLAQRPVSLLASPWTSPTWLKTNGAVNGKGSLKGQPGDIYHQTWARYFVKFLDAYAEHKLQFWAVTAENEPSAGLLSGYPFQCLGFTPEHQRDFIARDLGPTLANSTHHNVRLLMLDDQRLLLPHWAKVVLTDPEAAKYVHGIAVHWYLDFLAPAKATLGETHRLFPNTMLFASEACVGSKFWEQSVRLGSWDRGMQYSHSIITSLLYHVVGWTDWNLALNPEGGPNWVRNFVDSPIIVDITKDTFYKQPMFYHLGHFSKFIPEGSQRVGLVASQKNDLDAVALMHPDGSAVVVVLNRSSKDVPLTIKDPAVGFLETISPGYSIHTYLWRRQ
# Outline: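 Enzyme source: human spleen homogenate, 27 μg/well, in 50 mM citric acid/K2PO4 buffer pH 5 with 0.01% Tween20. Compound pin-transferred and preincubated 5 min at room temperature. Substrate 4MU-β-glc at 1 mM final, 45 min at 37 °C. Stopped with 1 M NaOH/1 M glycine pH 10. Fluorescence read at 365 nm excitation, 440 nm emission.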
# [3] = Inhibition of alpha-glucosidase
SMILES,Activity [1],Activity [2],Activity [3]
O=S(=O)(c1ccc(Cl)cc1)N1CCN(c2nc(-c3ccc(F)cc3)nc3cc(Cl)ccc23)CC1,inactive,inactive,inactive
Cc1ccc(-c2nc(N3CCN(S(=O)(=O)c4ccc(F)cc4)CC3)c3ccc(Cl)cc3n2)cc1,inactive,inactive,inactive
O=S(=O)(c1ccc(F)cc1)N1CCN(c2nc(-c3ccc(F)cc3)nc3cc(Cl)ccc23)CC1,inactive,inactive,inactive
Cc1ccc(S(=O)(=O)N2CCN(c3nc(-c4cccs4)cc4ccccc34)CC2)cc1,inactive,inactive,inactive
CCN1CCN(c2nc(-c3cccs3)nc3ccccc23)CC1,inactive,inactive,inactive
Cc1ccc(S(=O)(=O)N2CCN(c3nc(-c4cccs4)nc4[nH]cnc34)CC2)cc1,inactive,inactive,inactive
NS(=O)(=O)c1ccc(S(=O)(=O)N2CCN(c3nc(-c4cccs4)nc4ccccc34)CC2)cc1,inactive,–,inactive
O=S(=O)(c1ccccc1C(F)(F)F)N1CCN(c2nc(-c3cccs3)nc3ccccc23)CC1,inactive,–,inactive
O=S(=O)(NCCNc1nc(-c2ccco2)nc2ccccc12)c1ccccc1,inactive,–,inactive
COC(=O)c1nc(N2CCN(S(=O)(=O)c3ccc(C)cc3)CC2)c2ccccc2n1,inactive,–,inactive
CC(=O)c1ccccc1S(=O)(=O)N1CCN(c2nc(-c3cccs3)nc3ccccc23)CC1,inactive,–,inactive
O=[N+]([O-])c1ccc(S(=O)(=O)N2CCN(c3nc(-c4cccs4)nc4ccccc34)CC2)cc1,inactive,–,inactive
CCOC(=O)c1ccccc1S(=O)(=O)N1CCN(c2nc(-c3cccs3)nc3ccccc23)CC1,inactive,–,inactive
CN1CCOc2cc(S(=O)(=O)N3CCN(c4nc(-c5cccs5)nc5ccccc45)CC3)ccc21,inactive,–,inactive
CC(=O)c1ccc(S(=O)(=O)N2CCN(c3nc(-c4cccs4)nc4ccccc34)CC2)cc1,inactive,–,inactive
CC(C)(C)c1ccc(S(=O)(=O)N2CCN(c3nc(-c4cccs4)nc4ccccc34)CC2)cc1,inactive,–,inactive
O=S(=O)(c1cccc(C(F)(F)F)c1)N1CCN(c2nc(-c3cccs3)nc3ccccc23)CC1,inactive,–,inactive
Cc1ccc(S(=O)(=O)N2CCN(c3nc(-c4cnccn4)nc4ccccc34)CC2)cc1,inactive,–,inactive
Cc1ccc(S(=O)(=O)C2CCN(c3nc(-c4cccs4)nc4ccccc34)CC2)cc1,inactive,–,inactive
c1csc(-c2nc(N3CCN(Cc4ccc5c(c4)OCCO5)CC3)c3ccccc3n2)c1,inactive,–,inactive
O=C(c1ccc2c(c1)OCCO2)N1CCN(c2nc(-c3cccs3)nc3ccccc23)CC1,inactive,–,inactive
Cc1ccc(S(=O)(=O)N2CCN(c3nc(-c4cccs4)nc4ncccc34)CC2)cc1,inactive,–,inactive
Cc1ccc(S(=O)(=O)N(C)CCCN(C)c2nc(-c3cccs3)nc3ccccc23)cc1,inactive,–,inactive
Cc1ccc(S(=O)(=O)N2CCN(c3nc(-c4ncco4)nc4ccccc34)CC2)cc1,inactive,–,inactive
Cc1ccc(S(=O)(=O)N2CCN(c3cc(-c4cccs4)nc4ccccc34)CC2)cc1,inactive,–,inactive
Cc1ccc(S(=O)(=O)N2CCN(c3nc(-c4cccs4)nc(C)c3C)CC2)cc1,inactive,–,inactive
O=[N+]([O-])c1ccccc1S(=O)(=O)N1CCN(c2nc(-c3cccs3)nc3ccccc23)CC1,inactive,–,inactive
O=S(=O)(Cc1ccccc1)N1CCN(c2nc(-c3cccs3)nc3ccccc23)CC1,inactive,–,inactive

# Further lines, results first:
Activity [1],Activity [2],Activity [3],SMILES
inactive,inactive,inactive,O=S(=O)(c1ccc(Cl)cc1)N1CCN(c2nc(-c3cccc(Br)c3)nc3ccccc23)CC1
inactive,–,inactive,O=[N+]([O-])c1cccc(S(=O)(=O)N2CCN(c3nc(-c4ccccc4)nc4ccccc34)CC2)c1
inactive,–,inactive,O=S(=O)(c1ccc2c(c1)OCO2)N1CCN(c2nc(-c3cccs3)nc3ccccc23)CC1
inactive,–,inactive,COc1ccc(S(=O)(=O)N2CCN(c3nc(-c4ccccc4)nc4ccccc34)CC2)cc1
inactive,–,inactive,O=S(=O)(c1cccc2ccccc12)N1CCN(c2nc(-c3cccs3)nc3ccccc23)CC1
inactive,–,inactive,N#Cc1ccccc1S(=O)(=O)N1CCN(c2nc(-c3ccccc3)nc3ccccc23)CC1
inactive,–,inactive,CCOc1ccc(S(=O)(=O)N2CCN(c3nc(-c4ccccc4)nc4ccccc34)CC2)cc1OCC
inactive,–,inactive,O=S(=O)(c1ccccc1Br)N1CCN(c2nc(-c3cccs3)nc3ccccc23)CC1
inactive,–,inactive,O=S(=O)(c1cccc(Cl)c1)N1CCN(c2nc(-c3ccccc3)nc3ccccc23)CC1
inactive,–,inactive,O=S(=O)(c1ccc2c(c1)OCCO2)N1CCN(c2nc(-c3cccnc3)nc3ccccc23)CC1
inactive,–,inactive,O=S(=O)(c1ccccc1C(F)(F)F)N1CCN(c2nc(-c3ccccc3)nc3ccccc23)CC1
inactive,–,inactive,O=S(=O)(c1ccccc1Cl)N1CCN(c2nc(-c3cccs3)nc3ccccc23)CC1
inactive,–,inactive,O=S(=O)(c1ccccc1)N1CCN(c2nc(-c3cccs3)nc3ccccc23)CC1
inactive,–,inactive,CC(C)(C)c1ccc(S(=O)(=O)N2CCN(c3nc(-c4ccccc4)nc4ccccc34)CC2)cc1
inactive,–,inactive,O=S(=O)(c1ccc2c(c1)OCCO2)N1CCN(c2nc(-c3ccccc3)nc3ccccc23)CC1
inactive,–,inactive,NS(=O)(=O)c1ccc(S(=O)(=O)N2CCN(c3nc(-c4ccccc4)nc4ccccc34)CC2)cc1
inactive,–,inactive,O=S(=O)(c1ccccc1F)N1CCN(c2nc(-c3cccs3)nc3ccccc23)CC1
inactive,–,inactive,O=[N+]([O-])c1cccc(S(=O)(=O)N2CCN(c3nc(-c4cccs4)nc4ccccc34)CC2)c1
inactive,–,inactive,O=S(=O)(c1cccc(Cl)c1)N1CCN(c2nc(-c3cccs3)nc3ccccc23)CC1
inactive,–,inactive,O=S(=O)(c1ccc(Cl)cc1)N1CCN(c2nc(-c3ccccc3)nc3ccccc23)CC1
inactive,–,inactive,Cc1ccc(S(=O)(=O)N2CCN(c3nc(-c4cccnc4)nc4ccccc34)CC2)cc1
inactive,–,inactive,O=S(=O)(c1ccc2c(Cl)cccc2c1)N1CCN(c2nc(-c3cccs3)nc3ccccc23)CC1
inactive,–,inactive,CCOc1ccc(S(=O)(=O)N2CCN(c3nc(-c4ccccc4)nc4ccccc34)CC2)cc1
inactive,–,inactive,O=S(=O)(c1ccc(Br)cc1)N1CCN(c2nc(-c3cccs3)nc3ccccc23)CC1
inactive,–,inactive,O=S(=O)(c1ccc2c(c1)CCCC2)N1CCN(c2nc(-c3ccccc3)nc3ccccc23)CC1
inactive,–,inactive,N#Cc1ccc(S(=O)(=O)N2CCN(c3nc(-c4ccccc4)nc4ccccc34)CC2)cc1
inactive,–,inactive,COc1ccc(-c2nc(N3CCN(S(=O)(=O)c4ccc(C)cc4)CC3)c3ccccc3n2)cc1
inactive,–,inactive,Cc1ccccc1S(=O)(=O)N1CCN(c2nc(-c3cccs3)nc3ccccc23)CC1
inactive,–,inactive,CC(=O)c1ccc(S(=O)(=O)N2CCN(c3nc(-c4ccccc4)nc4ccccc34)CC2)cc1
inactive,–,inactive,Cc1cccc(S(=O)(=O)N2CCN(c3nc(-c4cccs4)nc4ccccc34)CC2)c1
